Test results from ChEMBL document CHEMBL4130504, “Discovery of new indomethacin-based analogs with potentially selective cyclooxygenase-2 inhibition and observed diminishing to PGE2 activities” (Eur J Med Chem, 2017).

Assays:
Cyclooxygenase = target: T1, Cyclooxygenase (Rattus norvegicus, UniProt P35355+Q63921); experiment: Inhibition of rat kidney microsomal COX assessed as PGE2 level using arachidonic acid as substrate preincubated for 5 to 15 mins followed by substrate addition measured after 40 mins by radio immunoassay
T1 sequence (P35355 whole entry): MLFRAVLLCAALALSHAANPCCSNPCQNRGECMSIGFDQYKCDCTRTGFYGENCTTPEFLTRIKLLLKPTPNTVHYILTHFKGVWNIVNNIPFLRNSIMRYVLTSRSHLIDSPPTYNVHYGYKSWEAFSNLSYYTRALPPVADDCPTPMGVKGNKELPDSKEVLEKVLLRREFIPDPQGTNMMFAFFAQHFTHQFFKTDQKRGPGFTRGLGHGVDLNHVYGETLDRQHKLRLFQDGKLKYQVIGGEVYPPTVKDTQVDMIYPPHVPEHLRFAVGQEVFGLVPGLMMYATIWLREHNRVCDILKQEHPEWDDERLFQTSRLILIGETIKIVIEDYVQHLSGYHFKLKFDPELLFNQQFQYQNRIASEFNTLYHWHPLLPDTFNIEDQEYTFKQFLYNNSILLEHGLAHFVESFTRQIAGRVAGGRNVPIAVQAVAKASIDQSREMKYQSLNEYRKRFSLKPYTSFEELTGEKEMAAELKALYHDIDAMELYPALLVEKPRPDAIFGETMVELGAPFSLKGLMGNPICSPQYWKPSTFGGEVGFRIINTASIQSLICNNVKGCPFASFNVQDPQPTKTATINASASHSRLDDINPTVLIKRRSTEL
T1 sequence (Q63921 whole entry): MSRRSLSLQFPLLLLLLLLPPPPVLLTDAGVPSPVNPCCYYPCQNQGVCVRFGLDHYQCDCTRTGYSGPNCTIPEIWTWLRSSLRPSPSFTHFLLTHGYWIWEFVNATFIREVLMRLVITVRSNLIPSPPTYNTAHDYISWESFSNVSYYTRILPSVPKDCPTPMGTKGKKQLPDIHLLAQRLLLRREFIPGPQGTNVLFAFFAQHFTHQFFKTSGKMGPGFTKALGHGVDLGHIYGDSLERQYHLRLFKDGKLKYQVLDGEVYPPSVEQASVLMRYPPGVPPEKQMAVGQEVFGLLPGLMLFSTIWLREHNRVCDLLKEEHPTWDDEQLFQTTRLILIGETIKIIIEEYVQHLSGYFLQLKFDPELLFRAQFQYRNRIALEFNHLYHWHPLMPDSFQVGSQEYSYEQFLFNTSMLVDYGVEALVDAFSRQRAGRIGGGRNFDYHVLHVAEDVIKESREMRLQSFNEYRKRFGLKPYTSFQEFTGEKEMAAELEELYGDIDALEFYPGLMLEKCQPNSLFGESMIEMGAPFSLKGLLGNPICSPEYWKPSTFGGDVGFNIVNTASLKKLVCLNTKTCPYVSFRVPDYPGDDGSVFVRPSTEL

[1] = Inhibition of dog kidney microsomal COX assessed as PGE2 level using arachidonic acid as substrate preincubated for 5 to 15 mins followed by substrate addition measured after 40 mins by radio immunoassay; set-up: species or system Canis lupus familiaris
How it was run: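 Dog kidney microsomes: tissue homogenized and sonicated in phosphate buffer pH 7.1 with EDTA/PMSF, 100,000g pellet collected. Arachidonic acid added, 40 min at room temperature. Stopped with 1 N HCl, neutralized, PGE2 by radioimmunoassay. COX activity = PGE2 with arachidonic acid minus ethanol vehicle. IC50 from three separate experiments, mean ± SEM.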

Rattus norvegicus [2] = experiment: Antiinflammatory activity in sc dosed Sprague-Dawley rat assessed as inhibition of cotton pellet-induced granuloma after 7 days; format: functional
How it was run: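 Adult male Sprague-Dawley rats, 120-140 g, six per group, acclimated one week. Cotton pellets (35 ± 1 mg) soaked with 0.01 mmol compound in chloroform, dried, then loaded with penicillin G/dihydrostreptomycin. Two pellets implanted subcutaneously, one per axilla, under mild anesthesia. Pellets with granuloma removed at day 7, dried 48 h at 60 °C and weighed. ED50 from dose-response at 4, 7, 10 and 15 µmol.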

Rattus norvegicus [3] = experiment: Ulcerogenicity in albino rat assessed as at 30 umol/kg, po administered daily for 3 successive days in two equal doses at 0 and 12 hrs measured at 6 hrs post last dose by magnifying lens based assay relative to control; format: toxicity, organism-based; conditions: in vivo
How it was run: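 Male albino rats, 100-120 g, fasted 12 h, six per group. Compound given orally at 30 µmol/kg/day as two equal doses at 0 and 12 h for three days. Controls got 1% gum acacia. Killed 6 h after last dose. Stomach opened along the greater curvature, washed with cold saline and examined under a magnifying lens for hyperemia, hemorrhage, erosion or ulcer. % ulceration = ulcer-bearing animals ×100/group total.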

Rattus norvegicus [4] = experiment: Antiinflammatory activity in albino rat assessed as protection against carrageenan-induced paw edema at 10 umol/kg, sc pretreated for 1 hr followed by carrageenan challenge measured after 4 hrs by plethysmometer (reference value: 0%); format: functional
How it was run: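 Male albino rats, 120-150 g, six per group. Compound in DMSO given subcutaneously at 10 µmol/kg 1 h before subplantar injection of 2% carrageenan in 0.9% saline. Controls got DMSO alone. Paw volume read by plethysmometer right after carrageenan and 4 h later. % protection = (Vc−Vd)×100/Vc from the 0–4 h increase. Mean ± SEM, Student's t-test.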

Rattus norvegicus [5] = experiment: In vivo inhibition of rat COX-2 assessed as decrease in plasma PGE2 level by EIA relative to control; format: functional
How it was run: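 Plasma from heparinized rat blood, spun at 12,000 g for 2 min, then frozen until use. PGE2 measured by competitive enzyme immunoassay with a monoclonal anti-PGE2 antibody at room temperature, read at 405 nm. Expressed as % inhibition ± SEM.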

**Q.** Which IC50 (Cyclooxygenase) does the source give for COc1ccc2c(c1)c1c(n2C(=O)c2ccc(Cl)cc2)CC(C)(C)CC1=O here?
**A.** 141 nM

**Q.** What about the IC50 [1] of the same compound?
**A.** 80 nM

**Q.** What about the ED50 (Rattus norvegicus [2]) of the same compound?
**A.** 28.27 µmol

**Q.** And the Activity (Rattus norvegicus [3])?
**A.** 13.18%

**Q.** And the Activity (Rattus norvegicus [4])?
**A.** 79.66%

**Q.** What about the “inhibition (INH)” value (Rattus norvegicus [5]) of the same compound?
**A.** 80.24%

**Q.** Which IC50 [1] does the source give for Cc1ccc(-c2cc(C(F)(F)F)nn2-c2ccc(S(N)(=O)=O)cc2)cc1 [CELECOXIB] here?
**A.** 112 nM

**Q.** What about the ED50 (Rattus norvegicus [2]) of the same compound?
**A.** 86.11 µmol

**Q.** And the Activity (Rattus norvegicus [3])?
**A.** 2.11%

**Q.** And the Activity (Rattus norvegicus [4])?
**A.** 96.73%

**Q.** What about the “inhibition (INH)” value (Rattus norvegicus [5]) of the same compound?
**A.** 77.25%

**Q.** For COc1ccc2c(c1)c(CC(=O)O)c(C)n2C(=O)c1ccc(Cl)cc1 [INDOMETHACIN], which ED50 (Rattus norvegicus [2]) is on record?
**A.** 9.568 µmol

**Q.** What about the “inhibition (INH)” value (Rattus norvegicus [5]) of the same compound?
**A.** 98.29%

**Q.** Which results are given for CS(=O)(=O)c1ccc2c(c1)c1c(n2C(=O)c2ccc(Cl)cc2)CCCC1?
**A.** IC50 (Cyclooxygenase): 116 nM; IC50 [1]: 56 nM; ED50 (Rattus norvegicus [2]): 25.67 µmol; Activity (Rattus norvegicus [3]): 12.45%; Activity (Rattus norvegicus [4]): 80.97%; inhibition (INH) (Rattus norvegicus [5]): 83.19%

**Q.** Which results are given for CS(=O)(=O)c1ccc2c(c1)c1c(n2S(=O)(=O)c2ccc(Cl)cc2)CCCC1=O?
**A.** IC50 (Cyclooxygenase): 104 nM; IC50 [1]: 53 nM; ED50 (Rattus norvegicus [2]): 22.33 µmol; Activity (Rattus norvegicus [3]): 11.29%; Activity (Rattus norvegicus [4]): 81.88%; inhibition (INH) (Rattus norvegicus [5]): 84.11%

**Q.** Which results are given for COc1ccc2c(c1)c1c(n2Cc2ccc(Cl)cc2)CC(C)(C)CC1=O?
**A.** IC50 (Cyclooxygenase): 132 nM; IC50 [1]: 77 nM; ED50 (Rattus norvegicus [2]): 17.27 µmol; Activity (Rattus norvegicus [3]): 11.2%; Activity (Rattus norvegicus [4]): 80.36%; inhibition (INH) (Rattus norvegicus [5]): 81.16%

**Q.** Which IC50 (Cyclooxygenase) does the source give for CS(=O)(=O)c1ccc2c(c1)c1c(n2C(=O)c2ccc(Cl)cc2)CCCC1=O here?
**A.** 48 nM

**Q.** And the IC50 [1]?
**A.** 34 nM

**Q.** And the ED50 (Rattus norvegicus [2])?
**A.** 12.38 µmol

**Q.** And the Activity (Rattus norvegicus [3])?
**A.** 3.28%

**Q.** What about the Activity (Rattus norvegicus [4]) of the same compound?
**A.** 88.06%

**Q.** What about the “inhibition (INH)” value (Rattus norvegicus [5]) of the same compound?
**A.** 91.29%

**Q.** With CS(=O)(=O)c1ccc2c(c1)c1c(n2Cc2ccc(Cl)cc2)CCCC1 as the compound, how does the IC50 (Cyclooxygenase) read?
**A.** 56 nM

**Q.** What about the IC50 [1] of the same compound?
**A.** 39 nM

**Q.** What about the ED50 (Rattus norvegicus [2]) of the same compound?
**A.** 14.56 µmol

**Q.** What about the Activity (Rattus norvegicus [3]) of the same compound?
**A.** 4.48%

**Q.** What about the Activity (Rattus norvegicus [4]) of the same compound?
**A.** 87.55%

**Q.** What about the “inhibition (INH)” value (Rattus norvegicus [5]) of the same compound?
**A.** 89.43%

**Q.** With CS(=O)(=O)c1ccc2c(c1)c1c(n2Cc2ccc(Cl)cc2)CCCC1=O as the compound, how does the IC50 (Cyclooxygenase) read?
**A.** 93 nM

**Q.** What about the IC50 [1] of the same compound?
**A.** 45 nM

**Q.** And the ED50 (Rattus norvegicus [2])?
**A.** 19.2 µmol

**Q.** What about the Activity (Rattus norvegicus [3]) of the same compound?
**A.** 5.4%

**Q.** And the Activity (Rattus norvegicus [4])?
**A.** 83.1%

**Q.** And the “inhibition (INH)” value (Rattus norvegicus [5])?
**A.** 86.39%

**Q.** For COc1ccc2c(c1)c1c(n2S(=O)(=O)c2ccc(Cl)cc2)CC(C)(C)CC1=O, which IC50 (Cyclooxygenase) is on record?
**A.** 128 nM

**Q.** And the IC50 [1]?
**A.** 61 nM

**Q.** What about the ED50 (Rattus norvegicus [2]) of the same compound?
**A.** 26.88 µmol

**Q.** And the Activity (Rattus norvegicus [3])?
**A.** 20.12%

**Q.** What about the Activity (Rattus norvegicus [4]) of the same compound?
**A.** 80.67%

**Q.** What about the “inhibition (INH)” value (Rattus norvegicus [5]) of the same compound?
**A.** 82.16%

**Q.** With CS(=O)(=O)c1ccc2c(c1)c1c(n2S(=O)(=O)c2ccc(Cl)cc2)CCCC1 as the compound, how does the IC50 (Cyclooxygenase) read?
**A.** 79 nM

**Q.** What about the IC50 [1] of the same compound?
**A.** 40 nM

**Q.** What about the ED50 (Rattus norvegicus [2]) of the same compound?
**A.** 18.67 µmol

**Q.** What about the Activity (Rattus norvegicus [3]) of the same compound?
**A.** 2.9%

**Q.** And the Activity (Rattus norvegicus [4])?
**A.** 85.32%

**Q.** What about the “inhibition (INH)” value (Rattus norvegicus [5]) of the same compound?
**A.** 88.2%
